Test results from ChEMBL document CHEMBL1142960, “Synthesis and structure-activity relationships for 2,4-dinitrobenzamide-5-mustards as prodrugs for the Escherichia coli nfsB nitroreductase in gene therapy” (J Med Chem, 2007).
Converted amounts (≈) assume the structure as drawn.

Experiments:
WiDr [1] = test: Antiproliferative activity against human wild type WiDr NTR-ve cells after 18 hrs; type: functional, cell-based
WiDr [2] = test: Antiproliferative activity against human WiDr NTRneo cells after 18 hrs; type: functional, cell-based
WiDr [3] = test: Selectivity ratio of IC50 for WiDr NTR-ve cells to IC50 for WiDr NTRneo cells; type: functional, Homo sapiens
V79 [4] = test: Clonogenic survival of V79 NTRoua cells after 5 hrs by MCL assay; type: functional, Cricetulus griseus
V79 [5] = test: Clonogenic survival of 3% V79 NTRpuro cells in co-cultures with 97% V79 NTRoua after 5 hrs by MCL assay; type: functional, Cricetulus griseus
Outline: (§1)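 Multicellular layer cocultures of 3% V79-NTRpuro activators and 97% V79oua NTR-ve targets (ouabain-resistant), exposed to prodrug for 5 h. MCLs were then trypsin-dissociated and plated in ouabain or puromycin selective media for clonogenic survival. C10 (10% survival) interpolated for activators and targets; AC/TC ratio derived. Mean with SEM or range over independent experiments.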

V79 [6] = test: Clonogenic survival of 97% V79 NTRoua cells in co-cultures with 3% V79 NTRpuro cells after 5 hrs by MCL assay; type: functional, Cricetulus griseus; outline: as §1
[7] = Solubility in alpha MEM; type: physicochemical
Outline: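 Solubility (mM) in α-MEM with 5% fetal calf serum at ambient temperature, measured by HPLC.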

[8] = Stability in alpha MEM at 37 degC after 24 hrs; type: physicochemical; conditions: read-out: Stability
Outline: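 Percent parent compound remaining, by HPLC, after holding in α-MEM with 5% fetal calf serum at 37 °C for 24 h.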

V79 [9] = test: Antiproliferative activity against chinese hamster wild-type V79 NTR-ve cells after 18 hrs; type: functional, cell-based; conditions: Cricetulus griseus, V79, 18 h
V79 [10] = test: Antiproliferative activity against chinese hamster V79 NTRpuro cells after 18 hrs; type: functional, cell-based; conditions: Cricetulus griseus, V79, 18 h
V79 [11] = test: Selectivity ratio of IC50 for V79 NTR-ve cells to IC50 for V79 NTRpuro cells; type: functional, Cricetulus griseus
EMT6 [12] = test: Antiproliferative activity against mouse wild type EMT6 NTR-ve cells after 18 hrs; type: functional, cell-based; conditions: EMT6, 18 h
EMT6 [13] = test: Antiproliferative activity against mouse EMT6 NTRpuro cells after 18 hrs; type: functional, cell-based; conditions: EMT6, 18 h
EMT6 [14] = test: Selectivity ratio of IC50 for EMT6 NTR-ve cells to IC50 forEMT6 NTRpuro cells; type: functional, Mus musculus
[15] = Antiproliferative activity against human wild type Skov3 NTR-ve cells after 18 hrs; type: functional, cell-based
[16] = Antiproliferative activity against human Skov3 NTRneo cells after 18 hrs; type: functional, cell-based; conditions: SK-OV-3, 18 h
[17] = Selectivity ratio of IC50 for Skov3 NTR-ve cells to IC50 for Skov3 NTRneo cells; type: functional, Homo sapiens
[18] = Partition coefficient at pH 7.4 by shake-flask method; type: physicochemical; conditions: octanol/water
Outline: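 Octanol-water partition coefficient by shake-flask at pH 7.4, reported with SEM.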

[19] = Toxicity in ip dosed CD1 nude mouse in DMA/PEG; type: organism-based; conditions: in vivo
Outline: (§2)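 Maximum tolerated dose (MTD) determined in CD-1 nude mice after a single i.p. injection of prodrug, given in the vehicle named in each line.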

EMT6 [20] = test: Antitumor activity against mixed mouse EMT6/EMT6 NTRpuro cells injected in CD1 nude mouse assessed as cell kill at 200 umol/kg, ip in DMA/PEG after 18 hrs; type: functional
V79 [21] = test: Clonogenic survival ratio of 3% V79 NTRpuro cells to 97% V79 NTRoua cells in co-culture; type: functional, Cricetulus griseus; outline: as §1
WiDr [22] = test: Antitumor activity against mixed human 10% WiDr NTRneo/ 90% WiDr tumor cells injected in CD1 nude mouse assessed as growth delay at 200 umol/kg, ip in DMA/PEG; type: functional
Outline: (§3)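 WiDr-NTRneo tumours (100% NTR+ve, or 1:9 NTR+ve:NTR-ve mixtures) in CD-1 nude mice, given a single i.p. dose at MTD. Read-out is median growth delay to 15 mm mean diameter, plus tumours not palpable 100 days after treatment. Aziridine given at 200 µmol/kg as positive control in every experiment.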

WiDr [23] = test: Antitumor activity against human 100% WiDr NTRneo tumor cells injected in CD1 nude mouse assessed as growth delay at 200 umol/kg, ip in DMA/PEG; type: functional; outline: as §3
[24] = Toxicity in ip dosed CD1 nude mouse in DMSO; type: organism-based; conditions: in vivo; outline: as §2
WiDr [25] = test: Antitumor activity against mixed human 10% WiDr NTRneo/ 90% WiDr tumor cells injected in CD1 nude mouse assessed as growth delay at 1330 umol/kg, ip in DMSO; type: functional; outline: as §3
WiDr [26] = test: Antitumor activity against human 100% WiDr NTRneo tumor cells injected in CD1 nude mouse assessed as growth delay at 1330 umol/kg, ip in DMSO; type: functional; outline: as §3
[27] = Toxicity in ip dosed CD1 nude mouse in DMSO/PEG; type: organism-based; conditions: in vivo; outline: as §2
EMT6 [28] = test: Antitumor activity against mixed mouse EMT6/EMT6 NTRpuro cells injected in CD1 nude mouse assessed as cell kill at 562 umol/kg, ip in DMSO/PEG after 18 hrs; type: functional
WiDr [29] = test: Antitumor activity against mixed human 10% WiDr NTRneo/ 90% WiDr tumor cells injected in CD1 nude mouse assessed as growth delay at 1780 umol/kg, ip in DMSO; type: functional; outline: as §3
WiDr [30] = test: Antitumor activity against human 100% WiDr NTRneo tumor cells injected in CD1 nude mouse assessed as growth delay at 562 umol/kg, ip in DMSO/PEG; type: functional; outline: as §3
EMT6 [31] = test: Antitumor activity against mixed mouse EMT6/EMT6 NTRpuro cells injected in CD1 nude mouse assessed as cell kill at 133 umol/kg, ip in DMSO after 18 hrs; type: functional

Row | Structure (SMILES) | IC50 (WiDr [1]) [µM] | IC50 (WiDr [2]) [µM] | Ratio IC50 (WiDr [3]) | Activity (V79 [4]) [µM] | Activity (V79 [5]) [µM] | Activity (V79 [6]) [µM] | solubility [7] [µM] | remaining at 24 h [8] [%] | IC50 (V79 [9]) [µM] | IC50 (V79 [10]) [µM] | Ratio IC50 (V79 [11]) | IC50 (EMT6 [12]) [µM] | IC50 (EMT6 [13]) [µM] | Ratio IC50 (EMT6 [14]) | IC50 [15] [µM] | IC50 [16] [µM] | Ratio IC50 [17] | logD [18] | MTD [24] [µmol/kg] | also measured
1 | O=C(NCCO)c1cc(N(CCI)CCI)c([N+](=O)[O-])cc1[N+](=O)[O-] | 28 | 0.882 | 31.7 | 122 | 5.5 | 10 | 400 (≈ 231 µg/mL) | 23 | – | – | – | – | – | – | – | – | – | – | – | –
2 | CS(=O)(=O)c1cc([N+](=O)[O-])c(C(N)=O)cc1N(CCCl)CCCl | 350 | 26 | 15 | >1000 | 160 | >300 | 330 (≈ 127 µg/mL) | – | 767 | 9.5 | 73 | 388 | 3.9 | 101 | 980 | 15 | 65 | – | – | –
3 | NC(=O)c1cc(N2CC2)c([N+](=O)[O-])cc1[N+](=O)[O-] [TRETAZICAR] | 54.5 | 1.14 | 51.1 | 1400 | 23 | 173 | – | – | 374 | 0.26 | 2090 | 83 | 0.098 | 947 | 174 | 0.64 | 317 | 0.14 | – | MTD [19]: 200 µmol/kg; LCK (EMT6 [20]): 3.16; Ratio (V79 [21]): 0.14; Activity (WiDr [22]): 14 days; Activity (WiDr [23]): >88 days
4 | NC(=O)c1cc(N(CCI)CCI)c([N+](=O)[O-])cc1[N+](=O)[O-] | 15 | 0.3 | 50 | >20 | 1.65 | 2 | 40 (≈ 21.4 µg/mL) | 69 | 11 | 0.2 | 54 | 25 | 0.08 | 332 | 30 | 0.43 | 71 | 2.41 | – | MTD [19]: 200 µmol/kg; LCK (EMT6 [20]): 1.48; Activity (WiDr [23]): 8 days
5 | NC(=O)c1cc(N(CCCl)CCCl)c([N+](=O)[O-])cc1[N+](=O)[O-] | 703 | 9.5 | 93 | >1000 | 98 | 120 | 750 (≈ 263 µg/mL) | 99 | 490 | 17 | 42 | 442 | 1.85 | 261 | 803 | 9.5 | 98 | 1.52 | – | MTD [19]: 200 µmol/kg; LCK (EMT6 [20]): 2.29; Activity (WiDr [22]): 11 days; Activity (WiDr [23]): 29 days
6 | CS(=O)(=O)OCCN(CCBr)c1cc(C(=O)NCCO)c([N+](=O)[O-])cc1[N+](=O)[O-] | 194 | 0.78 | 250 | – | – | – | 1700 (≈ 849 µg/mL) | 70 | 633 | 1 | 620 | 219 | 0.2 | 1330 | 286 | 0.61 | 467 | 0.46 | – | –
7 | NC(=O)c1cc(N(CCOS(N)(=O)=O)CCOS(N)(=O)=O)c([N+](=O)[O-])cc1[N+](=O)[O-] | 437 | 1.9 | 227 | >1800 | 9.5 | 800 | 1800 (≈ 850 µg/mL) | 95 | 650 | 0.87 | 788 | 770 | 1.6 | 491 | 868 | 3.9 | 265 | -0.95 | – | –
8 | O=C(NCCO)c1cc(N(CCBr)CCBr)c([N+](=O)[O-])cc1[N+](=O)[O-] | 61 | 0.34 | 182 | 150 | 5.2 | 17 | 320 (≈ 155 µg/mL) | 76 | 80 | 0.43 | 203 | 70 | 0.08 | 871 | 81 | 0.3 | 270 | 1.69 | – | –
9 | CS(=O)(=O)OCCN(CCBr)c1cc(C(=O)NCC(O)CO)c([N+](=O)[O-])cc1[N+](=O)[O-] (stereo unspecified) | 804 | 3 | 272 | >1300 | 70 | >1300 | 1300 (≈ 688 µg/mL) | 63 | 733 | 1 | 1660 | 712 | 1.6 | 527 | 1110 | 1.7 | 640 | -0.05 | 1330 | Ratio (V79 [21]): <0.05; Activity (WiDr [25]): 9 days; Activity (WiDr [26]): 55 days
10 | CS(=O)(=O)OCCN(CCI)c1cc(C(N)=O)c([N+](=O)[O-])cc1[N+](=O)[O-] | 70 | 0.41 | 172 | >200 | 4.2 | 12 | 200 (≈ 100 µg/mL) | 72 | 101 | 0.29 | 311 | 79 | 0.17 | 529 | 97 | 0.31 | 328 | 0.74 | 1330 | Ratio (V79 [21]): 0.35; Activity (WiDr [25]): 15 days; Activity (WiDr [26]): >82 days
11 | O=C(NCCCO)c1cc(N(CCBr)CCBr)c([N+](=O)[O-])cc1[N+](=O)[O-] | 56 | 0.25 | 224 | 100 | 3 | 7 | 170 (≈ 84.7 µg/mL) | 83 | 37 | 0.28 | 135 | 66 | 0.05 | 1670 | 72 | 0.23 | 309 | 1.81 | 1780 | MTD [27]: 562 µmol/kg; LCK (EMT6 [28]): >3.44; Activity (WiDr [29]): 7 days; Activity (WiDr [30]): >83 days
12 | O=C(NO)c1cc(N(CCCl)CCCl)c([N+](=O)[O-])cc1[N+](=O)[O-] | 111 | 2.01 | 55 | >1400 | 43 | >300 | 1400 (≈ 514 µg/mL) | 91 | 51 | 1.36 | 42 | 96 | 0.88 | 110 | 200 | 1.57 | 124 | 1.22 | 133 | LCK (EMT6 [31]): 0.38
